Experimental data from ChEMBL document CHEMBL5357066, “Development of Novel Membrane Disrupting Lipoguanidine Compounds Sensitizing Gram-Negative Bacteria to Antibiotics” (ACS Med Chem Lett, 2024).
In brackets after ≈: the same amount, converted by molar mass.

Assays:
[1] = system: Pseudomonas aeruginosa; experiment: Antibacterial activity against Pseudomonas aeruginosa NCTC 13437 assessed as bacterial growth inhibition incubated for overnight by microbroth dilution method; type: functional
How it was run: (§1)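 Broth microdilution in Tryptic Soy Broth. DMSO stocks were diluted in TSB as 2-fold series. Overnight TSB cultures were back-diluted to OD 0.01 and mixed 1:1 with compound. Incubation was overnight at 37 °C. MIC was the lowest concentration without visible growth (<0.1 OD600). DMSO vehicle was checked at equivalent concentrations.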

[2] = system: Acinetobacter baumannii; experiment: Antibacterial activity against Acinetobacter baumannii ATCC 17978 assessed as bacterial growth inhibition incubated for overnight by microbroth dilution method; type: functional; how it was run: as §1
[3] = system: Enterococcus faecalis; experiment: Antibacterial activity against vancomycin sensitive Enterococcus faecalis NCTC 775 assessed as bacterial growth inhibition incubated for overnight by microbroth dilution method
[4] = system: Enterococcus faecium; experiment: Antibacterial activity against vancomycin resistant Enterococcus faecium NCTC 12204 assessed as bacterial growth inhibition incubated for overnight by microbroth dilution method; type: functional
How it was run: (§2)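 Microbroth dilution in Tryptic Soy Broth. DMSO stocks were diluted in TSB as 2-fold series. Overnight TSB cultures were back-diluted to OD 0.01 and mixed 1:1 with compound. Incubation was overnight at 37 °C. MIC is the lowest concentration with no visible growth (<0.1 OD600). DMSO at equivalent concentrations was checked.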

[5] = system: Escherichia coli; experiment: Antibacterial activity against Escherichia coli NCTC 12923 assessed as bacterial growth inhibition incubated for overnight by microbroth dilution method; type: functional; how it was run: as §1
[6] = system: Klebsiella pneumoniae; experiment: Antibacterial activity against Klebsiella pneumoniae M6 assessed as bacterial growth inhibition incubated for overnight by microbroth dilution method
[7] = system: Staphylococcus aureus; experiment: Antibacterial activity against methicillin resistant Staphylococcus aureus USA 300 assessed as bacterial growth inhibition incubated for overnight by microbroth dilution method; type: functional; how it was run: as §2
[8] = system: Enterococcus faecalis; experiment: Antibacterial activity against vancomycin resistant Enterococcus faecalis NCTC 12201 assessed as bacterial growth inhibition incubated for overnight by microbroth dilution method; type: functional; how it was run: as §2
[9] = system: Staphylococcus aureus; experiment: Antibacterial activity against methicillin sensitive Staphylococcus aureus ATCC 9144 assessed as bacterial growth inhibition incubated for overnight by microbroth dilution method; type: functional; how it was run: as §2
[10] = system: Staphylococcus aureus; experiment: Antibacterial activity against methicillin sensitive Staphylococcus aureus 1199B assessed as bacterial growth inhibition incubated for overnight by microbroth dilution method; type: functional; how it was run: as §2
[11] = system: Pseudomonas aeruginosa; experiment: Antibacterial activity against Pseudomonas aeruginosa PAO1 assessed as bacterial growth inhibition incubated for overnight by microbroth dilution method; type: functional; how it was run: as §1
[12] = system: Acinetobacter baumannii; experiment: Antibacterial activity against Acinetobacter baumannii AYE assessed as bacterial growth inhibition incubated for overnight by microbroth dilution method; type: functional; how it was run: as §1
[13] = system: Klebsiella pneumoniae; experiment: Antibacterial activity against ESBL Klebsiella pneumoniae NCTC 13368 assessed as bacterial growth inhibition incubated for overnight by microbroth dilution method
[14] = system: Staphylococcus aureus; experiment: Antibacterial activity against methicillin resistant Staphylococcus aureus NCTC 13616 assessed as bacterial growth inhibition incubated for overnight by microbroth dilution method; type: functional; how it was run: as §2
[15] = system: Pseudomonas aeruginosa; experiment: Synergistic antibacterial activity against Pseudomonas aeruginosa PAO1 assessed as fold change in rifampicin MIC at <=0.25 times MIC incubated for overnight by microbroth dilution checkerboard assay relative to rifampicin alone; type: functional
How it was run: (§3)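 Checkerboard microdilution in Tryptic Soy Broth, run like the MIC assay. Overnight TSB cultures were back-diluted to OD 0.01 and added 1:1 to the combined two-fold series of both agents, then incubated overnight at 37 °C. Growth/no-growth was called at <0.1 OD600. MICs alone were read on the same plates. FIC index came from the most synergistic well; three independent repeats, mean ± SD.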

[16] = system: Acinetobacter baumannii; experiment: Synergistic antibacterial activity against Acinetobacter baumannii AYE assessed as rifampicin MIC at <=0.25 times MIC incubated for overnight by microbroth dilution checkerboard assay; type: functional
How it was run: (§4)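 Checkerboard microdilution under MIC conditions (TSB, overnight, 37 °C). Two-fold series of each agent were combined on one plate before bacteria were added, and single-agent MICs were measured on the same plate. FIC = sum of combination MIC/alone MIC for each agent, taken from the most synergistic well. Three independent repeats, mean ± SD. ≤0.5 was taken as strong synergy and 0.5–<1 as weak.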

[17] = system: Acinetobacter baumannii; experiment: Synergistic antibacterial activity against Acinetobacter baumannii ATCC 17978 assessed as fold change in rifampicin MIC at <=0.25 times MIC incubated for overnight by microbroth dilution checkerboard assay relative to rifampicin alone; type: functional; how it was run: as §4
[18] = system: Pseudomonas aeruginosa; experiment: Synergistic antibacterial activity against Pseudomonas aeruginosa PAO1 assessed as rifampicin MIC at <=0.25 times MIC incubated for overnight by microbroth dilution checkerboard assay; type: functional; how it was run: as §3
[19] = system: Klebsiella pneumoniae; experiment: Synergistic antibacterial activity against Klebsiella pneumoniae NCTC 13368 assessed as rifampicin MIC at <=0.25 times MIC incubated for overnight by microbroth dilution checkerboard assay; type: functional; how it was run: as §4
[20] = system: Acinetobacter baumannii; experiment: Synergistic antibacterial activity against Acinetobacter baumannii ATCC 17978 assessed as rifampicin MIC at <=0.25 times MIC incubated for overnight by microbroth dilution checkerboard assay; type: functional; how it was run: as §4
[21] = system: Acinetobacter baumannii; experiment: Synergistic antibacterial activity against Acinetobacter baumannii AYE assessed as fold change in rifampicin MIC at <=0.25 times MIC incubated for overnight by microbroth dilution checkerboard assay relative to rifampicin alone; type: functional; how it was run: as §4
[22] = system: Erythrocyte; experiment: Hemolytic activity in human Red blood cells at 512 microg/ml measured after 1 hrs by absorbance based assay; type: toxicity, cell-based; conditions: dose 512 µg/ml
How it was run: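 Titrations in PBS were incubated with freshly collected human red blood cells for 1 h at 37 °C. Controls were 0.1% Triton-X-100 (full lysis) and PBS alone (no lysis). After centrifugation, supernatant OD550 was read. % haemolysis = (AP−AB)/(AC−AB)×100. Data are means and standard error of three biological replicates.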

[23] = system: Pseudomonas aeruginosa; experiment: Synergistic antibacterial activity against Pseudomonas aeruginosa NCTC 13437 assessed as rifampicin MIC at <=0.25 times MIC incubated for overnight by microbroth dilution checkerboard assay; type: functional; how it was run: as §3
[24] = system: Klebsiella pneumoniae; experiment: Synergistic antibacterial activity against […] Klebsiella pneumoniae M6 assessed as rifampicin MIC at <=0.25 times MIC incubated for overnight by microbroth dilution checkerboard assay; type: functional
How it was run: (§5)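 Checkerboard run under the MIC conditions (TSB, overnight, 37 °C). Antibiotic and lipoguanidine 2-fold series were combined on one plate before bacteria were added. Growth/no-growth was scored as for the MIC (<0.1 OD600). Single-agent MICs were measured on the same plates. Three independent repeats were done.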

[25] = system: Klebsiella pneumoniae; experiment: Synergistic antibacterial activity against Klebsiella pneumoniae NCTC 13368 assessed as fold change in rifampicin MIC at <=0.25 times MIC incubated for overnight by microbroth dilution checkerboard assay relative to rifampicin alone; type: functional; how it was run: as §5
[26] = system: Pseudomonas aeruginosa; experiment: Synergistic antibacterial activity against Pseudomonas aeruginosa NCTC 13437 assessed as fold change in rifampicin MIC at <=0.25 times MIC incubated for overnight by microbroth dilution checkerboard assay relative to rifampicin alone; type: functional; how it was run: as §3
[27] = system: Escherichia coli; experiment: Synergistic antibacterial activity against Escherichia coli NCTC 12923 assessed as fold change in rifampicin MIC at <=0.25 times MIC incubated for overnight by microbroth dilution checkerboard assay relative to rifampicin alone; type: functional; how it was run: as §4
[28] = system: Escherichia coli; experiment: Synergistic antibacterial activity against Escherichia coli NCTC 12923 assessed as rifampicin MIC at <=0.25 times MIC incubated for overnight by microbroth dilution checkerboard assay; type: functional; how it was run: as §4

Structure (SMILES)	MIC [1] [µg/mL]	MIC [2] [µg/mL]	MIC [3] [µg/mL]	MIC [4] [µg/mL]	MIC [5] [µg/mL]	MIC [6] [µg/mL]	MIC [7] [µg/mL]	MIC [8] [µg/mL]	MIC [9] [µg/mL]	MIC [10] [µg/mL]	MIC [11] [µg/mL]	MIC [12] [µg/mL]	MIC [13] [µg/mL]	MIC [14] [µg/mL]	fold change (FC) [15]	MIC [16] [µg/mL]	fold change (FC) [17]	MIC [18] [µg/mL]	MIC [19] [µg/mL]	MIC [20] [µg/mL]	also measured
CCCCCCCC/C=C\CCCCCCCCNC(=N)NCCCCCCCCNC(=N)N	> 128	16 (≈ 33.4 µM)	4 (≈ 8.35 µM)	4 (≈ 8.35 µM)	32 (≈ 66.8 µM)	64 (≈ 134 µM)	2 (≈ 4.18 µM)	4 (≈ 8.35 µM)	4 (≈ 8.35 µM)	4 (≈ 8.35 µM)	> 128	16 (≈ 33.4 µM)	128 (≈ 267 µM)	4 (≈ 8.35 µM)							
CCCCCCCCCCCCCCCCNC(=N)NCCCCN	> 128	4 (≈ 11.3 µM)	2 (≈ 5.64 µM)	2 (≈ 5.64 µM)	32 (≈ 90.2 µM)	8 (≈ 22.6 µM)	2 (≈ 5.64 µM)	2 (≈ 5.64 µM)	2 (≈ 5.64 µM)	4 (≈ 11.3 µM)	> 128	32 (≈ 90.2 µM)	> 128	2 (≈ 5.64 µM)	>=4	≤ 0.125	>=4	2	2	0.25	fold change (FC) [21]: >=4; Activity [22]: Toxic; MIC [23]: 16 µg/mL; MIC [24]: 0.25 µg/mL; fold change (FC) [25]: >=4; fold change (FC) [26]: 0
CCCCC/C=C\C/C=C\CCCCCCCCNC(=N)NCCCCNC(=N)N	64 (≈ 152 µM)	32 (≈ 76.1 µM)	8 (≈ 19 µM)	8 (≈ 19 µM)	8 (≈ 19 µM)	32 (≈ 76.1 µM)	4 (≈ 9.51 µM)	8 (≈ 19 µM)	4 (≈ 9.51 µM)	4 (≈ 9.51 µM)	64 (≈ 152 µM)	> 64	> 64	4 (≈ 9.51 µM)	>=4	≤ 0.125	>=4	2	≤ 0.125	≤ 0.125	fold change (FC) [27]: >=4; MIC [28]: 4 µg/mL; fold change (FC) [21]: >=4; MIC [23]: 4 µg/mL; MIC [24]: ≤ 0.125 µg/mL; fold change (FC) [25]: >=4; fold change (FC) [26]: >=4
